Experimental data from different studies.
Each line is one published result; the experiments were not run side by side.
Cell line: A549
Read-out: cell growth or viability

| Structure (SMILES) | technique | concentration | time | quantity | result |
| --- | --- | --- | --- | --- | --- |
| CCCCCC(=O)Nc1ccc(-c2ccc3ncn(CCCC)c(=O)c3c2)cn1 | CCK-8 |  | 72 h | IC50 | 1.34 µM |
| O=C(NCc1cn(Cc2ccc(Br)cc2)nn1)Nc1ccc(Cl)cc1 | CCK-8 | 50 µM | 72 h | viability | 97% |
| CCC(=O)NCc1ccc(-c2cnc(C3CN(C(=O)c4ccc(NC(=O)[C@@H]5CC(C)(C)CN5)s4)C3)s2)c2ccccc12 |  |  | 14 days | GI50 | 0.46 µM |
| COc1ccc(NC(=O)Nc2cccc(-c3cn(Cc4cccc(Cl)c4)nn3)c2)cc1 | CCK-8 | 20 µM | 72 h | viability | 141% |
| CC(C)(C)[C@H](N)C(=O)Nc1ccccc1/N=c1\cc(-c2ccc3c(c2)OCO3)oc2ccccc12 | CCK-8 | 1 µM |  | inhibition | 3.13% |
| O=C(Nc1cccc(-c2cn(Cc3ccc(Br)cc3)nn2)c1)Nc1ccccc1Br | CCK-8 | 50 µM | 72 h | viability | 70.9% |
| COc1ccc(Cn2cnc3ccc(-c4ccc(NC(=O)c5ccccc5)nc4)cc3c2=O)cc1 | CCK-8 |  | 72 h | IC50 | > 10 µM |
| CCCCCCCCCCCCCCCCCCOc1ccccc1CC(=O)OCC[N+](C)(C)C | SRB | 10 µM |  | inhibition | 88.5% |
| COc1ccc(NC(=O)NCc2cn(Cc3ccc(C)cc3)nn2)cc1 | CCK-8 | 20 µM | 72 h | viability | 70.4% |
| C[C@H](N)C(=O)Nc1ccccc1/N=c1\cc(-c2ccc3c(c2)OCCO3)oc2cc(F)ccc12 | CCK-8 | 1 µM |  | inhibition | -0.65% |
| CCCCCCCCCCCCCCCCCCOc1ccc(CC(=O)OCC[N+](C)(C)C)cc1 | SRB | 10 µM |  | inhibition | 5.41% |
| O=C(Nc1ccc(Cl)cc1)Nc1ccc(-c2cn(Cc3cccc(Cl)c3)nn2)cc1 | CCK-8 | 50 µM | 72 h | viability | 73.2% |
| CCCCC(=O)Nc1ccc(-c2ccc3ncn(CC4CC4)c(=O)c3c2)cn1 | CCK-8 |  | 72 h | IC50 | 0.42 µM |
| O=C(Nc1ccc(-c2cn(Cc3ccc(Cl)cc3)nn2)cc1)Nc1ccccc1Br | CCK-8 | 50 µM | 72 h | viability | 107% |
| COc1ccc2/c(=N/c3ccccc3NC(=O)N3CCOCC3)cc(-c3ccc4c(c3)OCCO4)oc2c1 | CCK-8 | 1 µM |  | inhibition | 2.09% |
| O=C(Nc1ccc(Cl)cc1)Nc1cccc(-c2cn(Cc3cccc(Br)c3)nn2)c1 | CCK-8 | 20 µM | 72 h | viability | 123% |
| CCCCCCCCCCCCCCCCCCOc1ccccc1CC(=O)OCCC[N+](C)(C)C | SRB | 10 µM |  | inhibition | 45.8% |
| O=C(Nc1ccc(-c2cn(Cc3ccc(Br)cc3)nn2)cc1)Nc1ccccc1Br | CCK-8 | 20 µM | 72 h | viability | 77.3% |
| CCCCCCCCCCCCCCCCCCOc1ccc(CC(=O)OCCC[N+](C)(C)C)cc1 | SRB | 10 µM |  | inhibition | 21.9% |
| COc1ccc(NC(=O)Nc2cccc(-c3cn(Cc4ccc(Br)cc4)nn3)c2)cc1 | CCK-8 | 50 µM | 72 h | viability | 271% |
| CCCCCC(=O)Nc1ccc(-c2ccc3ncn(CC4CC4)c(=O)c3c2)cn1 | CCK-8 |  | 72 h | IC50 | 0.25 µM |

| Structure (SMILES) | technique | concentration | time | quantity | result |
| --- | --- | --- | --- | --- | --- |
| NCCC(=O)Nc1ccc(/N=c2\cc(-c3ccc4c(c3)OCO4)oc3ccccc23)cc1 | CCK-8 | 1 µM |  | inhibition | -1.6% |
| O=C(Nc1ccc(Cl)cc1)Nc1ccc(-c2cn(Cc3ccc(Br)cc3)nn2)cc1 | CCK-8 | 20 µM | 72 h | viability | 69.1% |
| CCCCn1cnc2ccc(-c3ccc(NC(=O)Nc4ccc(OC(F)(F)F)cc4)nc3)cc2c1=O | CCK-8 |  | 72 h | IC50 | > 10 µM |
| Nc1nc2ccc(-c3c/c(=N\c4ccccc4NC(=O)C4CCNC4)c4ccccc4o3)cc2o1 (centres unmarked) | CCK-8 | 1 µM |  | inhibition | 22.7% |
| CCCCC(=O)Nc1ccc(-c2ccc3ncn(CCC)c(=O)c3c2)c(F)n1 | CCK-8 |  | 72 h | IC50 | > 10 µM |
| CCNc1nc2ccc(-c3c/c(=N\c4ccccc4NC(=O)CCN)c4ccccc4o3)cc2o1 | CCK-8 | 1 µM |  | inhibition | 14.1% |
| CCCCCCCCCCCCCCCCCCOc1ccccc1CC(=O)OCC[N+]1(C)CCCC1 | SRB | 10 µM |  | inhibition | 77% |
| Cc1c(Cl)c(=O)oc2cc(OCCCCSC#N)ccc12 | SRB |  |  | GI50 | 13 µM |
| CCCn1cnc2ccc(-c3ccc(N4CCCC4=O)nc3)cc2c1=O | CCK-8 |  | 72 h | IC50 | > 10 µM |
| O=C(NCc1cn(Cc2ccc(Cl)cc2)nn1)Nc1ccc(Cl)cc1 | CCK-8 | 50 µM | 72 h | viability | 67.6% |
| CCOc1ccc(C(=O)CC(SCc2ccc(Cl)cc2)C(=O)OC)cc1 (centres unmarked) | MTT |  | 48 h | EC50 | > 250 µM |
| COc1ccc(NC(=O)Nc2ccc(-c3cn(Cc4ccc(C)cc4)nn3)cc2)cc1 | CCK-8 | 20 µM | 72 h | viability | 67.9% |
| Cc1ccc(C(=O)Nc2ccc(-c3ccc4ncn(Cc5ccccc5)c(=O)c4c3)cn2)cc1 | CCK-8 |  | 72 h | IC50 | > 10 µM |
| CCCCCCCCCCCCCCCCCCOc1cccc(CC(=O)OCC[N+]2(C)CCOCC2)c1 | SRB | 10 µM |  | inhibition | 7.62% |
| COc1ccc(NC(=O)Nc2cccc(-c3cn(Cc4ccccc4C)nn3)c2)cc1 | CCK-8 | 50 µM | 72 h | viability | 212% |
| O=C(Nc1ccccc1/N=c1\cc(-c2ccc3c(c2)OCCO3)oc2cc(F)ccc12)N1CCOCC1 | CCK-8 | 1 µM |  | inhibition | -4.17% |
| COc1ccc(NC(=O)Nc2ccc(-c3cn(Cc4ccc(Cl)cc4)nn3)cc2)cc1 | CCK-8 | 20 µM | 72 h | viability | 102% |
| N[C@@H](CO)C(=O)Nc1ccccc1/N=c1\cc(-c2ccc3c(c2)OCO3)oc2ccccc12 | CCK-8 | 1 µM |  | inhibition | -0.16% |
| COc1ccc(NC(=O)Nc2cccc(-c3cn(Cc4ccc(Cl)cc4)nn3)c2)cc1 | CCK-8 | 50 µM | 72 h | viability | 270% |
| O=C(NCc1cn(Cc2ccc(Br)cc2)nn1)Nc1ccccc1Br | CCK-8 | 50 µM | 72 h | viability | 91.5% |
